Screening results: PubChem BioAssay, several laboratories
The list is not random: actives were taken first. Their share in the collection is about 9.6%.
PMI activator – activators of human phosphomannose isomerase; AID 1214; purified human PMI, coupled resazurin fluorescence, 20 min; active compounds read high; 1 = vehicle control, 0 substrate-free wells; activation factor at 20 µM; P34949; 0.005% of 190,000 active;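 active = activation factor of 2 or more at 20 µM, relative to plate controls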
Target sequence (P34949 whole entry, looked up): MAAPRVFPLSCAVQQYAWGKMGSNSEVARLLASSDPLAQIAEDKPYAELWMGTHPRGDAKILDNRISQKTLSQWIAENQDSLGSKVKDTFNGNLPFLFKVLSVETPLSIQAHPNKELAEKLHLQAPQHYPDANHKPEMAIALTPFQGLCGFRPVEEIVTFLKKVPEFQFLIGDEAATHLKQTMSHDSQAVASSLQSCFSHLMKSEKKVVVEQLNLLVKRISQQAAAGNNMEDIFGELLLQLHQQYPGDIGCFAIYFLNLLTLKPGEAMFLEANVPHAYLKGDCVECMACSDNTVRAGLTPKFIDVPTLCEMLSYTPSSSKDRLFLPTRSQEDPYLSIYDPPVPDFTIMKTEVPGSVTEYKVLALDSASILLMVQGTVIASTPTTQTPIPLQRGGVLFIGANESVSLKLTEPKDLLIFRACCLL
L major viab – inhibitors of Leishmania major promastigote growth; inhibition, % at 10 µM; 9% of 200,000 active; Leishmania major promastigotes, resazurin fluorescence viability; in the data active = inhibition above about 50%;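 note: promastigotes grown with compound for 44 hours at 28 °C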
PMI act hi M6P – activators of human phosphomannose isomerase at near-saturating mannose 6-phosphate; AID 1216; 0.34% of 190,000 active; activation factor at 20 µM; coupled PMI enzyme assay, resazurin fluorescence, 20 min; active compounds read high; 1 = untreated enzyme, 0 = substrate-free blank;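 active = activation factor of 2 or more at 20 µM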
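test system = human PMI in coupled enzyme assay | medium = HEPES-buffered pH 7.4 with magnesium and detergent | also added = 1.0 mM mannose-6-phosphate substrate with 0.22 mM NADP+ | compound = 20 µM single dose | times = 20 min incubation at room temperature | measured by = resorufin fluorescence (Ex 544/Em 590 nm) from resazurin via diaphorase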
HCT116 bCat-KO – beta-catenin-lacking colon tumor cell growth suppression. HCT116 beta-catenin knockout viability, CellTiter-Glo, 60 h; active compounds read low. viability, % at 10 µM. 1.5% of 140,000 active. AID 818;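 active = viability at or under a set limit, the compound median less 4 SD, cut at about 6% in these data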
PTEN del growth – PTEN-deleted cell growth suppression; viability, % at 10 µM; 1.2% of 140,000 active; HCT116 PTEN-null viability, CellTiter-Glo, 60 h; active compounds read low;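 active = viability at or below a set limit, 4 SD under the median of all tested compounds, cut at about 3.7% in these data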;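 note: PTEN knockout HCT116 line with beta catenin targeted HCT116 as companion control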
Large screens that a line does not name were inactive.

Cn1c2ccccc2c(=O)c2c(=O)n(C3CCCCC3)c(-c3ccco3)nc21	HCT116 bCat-KO 4.1, PTEN del growth 3.4
O=C(CCS(=O)(=O)c1ccccc1)Nc1nc(-c2ccccn2)cs1	L major viab 92.1 (no result: PMI activator, PMI act hi M6P, HCT116 bCat-KO, PTEN del growth)
COc1ccc(NC(=S)NCCN2CCC(C)CC2)cc1Cl	L major viab 69.4 (no result: HCT116 bCat-KO, PTEN del growth)
CCCC(c1nnnn1Cc1ccc(F)cc1)N1CCN(C2CCCCC2)CC1 (stereo not given)	L major viab 71.6
CCO[C@@H]1OC(C(=O)NCc2ccccc2)=C[C@H](c2ccc(Br)cc2)[C@H]1CCCO	none (no result: HCT116 bCat-KO, PTEN del growth)
Cc1ccccc1C(=O)NCCN1CCOCC1	none (no result: HCT116 bCat-KO, PTEN del growth)
CC(=O)c1c(C)nc(-c2ccccc2)n1O	none
CCCCCC(=O)NNC1=NCC(Cc2cccc(Cl)c2)S1 (stereo not given)	none (no result: HCT116 bCat-KO, PTEN del growth)
O=C(Nc1ccc2c(c1)N(Cc1ccccc1)C(=O)c1ccccc1S2)NC1CC1	L major viab 92
CCCc1nnc(N2C(=O)c3cccc4cccc(c34)C2=O)s1	none
COc1ccc(C2C(C(=O)Nc3cccnc3)=C(C)Nc3nc(-c4ccco4)nn32)cc1 (stereo not given)	none
CC1c2ccccc2SC(CCCN(C)C)c2ccccc21 (stereo not given)	L major viab 100.1
O=C(NNS(=O)(=O)c1ccc2ccccc2c1)c1cccnc1	none
CCC(CC)C1C(C#N)=C(N)Oc2n[nH]c(-c3ccccc3)c21 (stereo not given)	none
Cc1cc(N)n(-c2ncnc3scc(-c4ccc(Cl)cc4)c23)n1	none
O=S(=O)(Cc1c(F)cccc1Cl)c1ncn[nH]1	none (no result: HCT116 bCat-KO, PTEN del growth)
Cc1ccc(S(=O)(=O)CC#CCOC(=O)c2ccc([N+](=O)[O-])cc2)cc1	L major viab 100.5
COc1ccccc1-c1cc(C(F)(F)F)nc(S(=O)(=O)CCCC(=O)N2CCOCC2)n1	L major viab 100, HCT116 bCat-KO 1.3, PTEN del growth 1.1
Cc1cc(-c2cc(-c3ccc(Cl)cc3)nc(N)c2C#N)co1	L major viab 62
CSc1cccc(NC(=S)N(CCCN2CCCC(C)C2)Cc2cccs2)c1 (stereo not given)	L major viab 98.7 (no result: HCT116 bCat-KO, PTEN del growth)
COc1ccc(S(=O)(=O)N2CCCCC2)cc1NC(=O)c1ccc([N+](=O)[O-])o1	L major viab 90 (no result: HCT116 bCat-KO, PTEN del growth)
O=C(/C=C/c1ccc(Cl)cc1Cl)Nc1cccc(S(=O)(=O)NC2=NCCCCC2)c1	L major viab 51
CCNC(=S)NNC(=O)c1ccccc1Cl	L major viab 50.5
O=C(c1cn(-c2ccccc2)nc1-c1ccc(Cl)cc1)N1CCOCC1	none
Cc1ccn2cc(-c3cccc(NC(=O)c4ccccc4)c3)nc2c1	L major viab 72
O=C(Nc1ccccc1)N1CCC(C(=O)N2CCN(c3ccccc3F)CC2)CC1	none (no result: HCT116 bCat-KO, PTEN del growth)
O=C(Nc1nc(-c2ccc3ccccc3c2)cs1)C1CCN(S(=O)(=O)c2cccs2)CC1	L major viab 91
O=C(NCCCN1CCCC1)C1CCN(C(=O)c2cc3sccc3n2Cc2ccc(F)cc2)CC1	L major viab 93
CCOc1cc(S(=O)(=O)N2CCCCC2)ccc1Cl	none
CC(=O)/C(=N\Nc1ccc(C)cc1)N1CCOCC1	PMI act hi M6P 2.6
COc1cc(OC)cc(C(=O)NCC(=O)OCC(=O)/C=C2/N(C)c3ccccc3C2(C)C)c1	none (no result: HCT116 bCat-KO, PTEN del growth)
COc1ccc(/C=N/NC(=O)c2ccc(CN3c4cccc5cccc(c45)S3(=O)=O)cc2)cc1	L major viab 82.2
Cc1cc(N/C=C/C(=O)c2cccc3ccccc23)no1	none
CCC1=NNc2cccc3c(OC)ccc1c23	L major viab 100
CCNC(=S)N1CCN(CC)CC1	none (no result: HCT116 bCat-KO, PTEN del growth)
CC(=O)N1c2ccc3ccccc3c2C2C=CCC2C1c1ccc(Br)cc1 (stereo not given)	L major viab 97
Cc1ccc(NC(=O)CCn2c(=O)oc3ccccc32)c(C)c1	none
CN(C(=O)COC(=O)c1ccccc1SCC(=O)NC1CCCCCCC1)C1CCS(=O)(=O)C1 (stereo not given)	none
O=C(COc1ccc(S(=O)(=O)NC2CCCCC2)cc1Cl)Nc1ccc2c(c1)OCO2	none
Brc1ccc(-c2nnc3sc(CNCc4ccc5c(c4)OCO5)cn23)cc1	L major viab 85.4
CCOc1ccccc1N1CCN(C(=O)c2c(-c3ccccc3Cl)noc2C)CC1	L major viab 71.5
COCCCN(C(=S)Nc1cccc(Cl)c1)C(C)c1ccncc1 (stereo not given)	L major viab 63.3
CSc1ccc(CNc2ccccc2)cc1	L major viab 100
CCn1c(SCC(=O)N/N=C(\C)c2ccco2)nnc1-c1ccccc1	none (no result: HCT116 bCat-KO, PTEN del growth)
CCN1/C(=C2\SC(=S)N(Cc3ccccc3)C2=O)Sc2ccccc21	none
COc1ccc(OC)c(Nc2nc(-c3sc(C)nc3C)cs2)c1	none
O=C(NCC1CCCN(Cc2ccc3nonc3c2)C1)c1ccc(F)cc1 (stereo not given)	L major viab 89.6 (no result: HCT116 bCat-KO, PTEN del growth)
N#CC1=C(N)Oc2ccc3ccc(O)cc3c2C1c1ccsc1 (stereo not given)	none
O=C(NC(c1ccc(Cl)cc1)c1c(O)ccc2ccccc12)c1ccccc1 (stereo not given)	L major viab 99, HCT116 bCat-KO 1.1, PTEN del growth 0.6
CC(=O)c1sc(N/N=C2\CC3CC2C(C)C3(C)C)nc1C (stereo not given)	L major viab 91.3 (no result: HCT116 bCat-KO, PTEN del growth)
Nc1c(C(=O)c2ccco2)oc2ccccc12	none (no result: HCT116 bCat-KO, PTEN del growth)
Cc1ccc(NS(=O)(=O)c2cccc(C(=O)O)c2)cc1S(=O)(=O)N1CCOCC1	L major viab 57
CCN(CC)C(=O)Cn1cc(SCC(=O)NC2CCCC2)c2ccccc21	none (no result: HCT116 bCat-KO, PTEN del growth)
Nc1nc(SCC(=O)Nc2ccccc2)nc2nc3c(cc12)CCCC3	L major viab 66
Cc1ccc(Cn2c(C(=O)NCCCN3CCOCC3)cc3sccc32)cc1	L major viab 86.5
Cc1[nH]c2ccc(F)cc2c1CCN(Cc1ccncc1)C(=S)Nc1cccc(F)c1	L major viab 99.2 (no result: HCT116 bCat-KO, PTEN del growth)
O=C(CN1C2=NCCCN2c2ccccc21)c1cccc(Br)c1	L major viab 94
CN(C)c1ccc(C(=O)N2CCCC2)cc1	none (no result: HCT116 bCat-KO, PTEN del growth)
COc1cccc(NC(=O)c2cc(OC)c(OC)c(OC)c2Br)c1	none
O=C(Nc1ccc(Cl)c(Cl)c1)OCCNC(=O)c1cccc(Cl)c1	none
COc1cc(CN2CCN(c3cccc(C)c3C)CC2)cc([N+](=O)[O-])c1O	L major viab 70.9 (no result: HCT116 bCat-KO, PTEN del growth)
